# Measurements from different studies.
# Lines come from different studies, so protocols differ.
# Target: Activin receptor type-2A (ACVR2A, Homo sapiens, UniProt P27037)
Structure (SMILES),read-out,mode,technique,tested at,quantity,value
CCC(=O)N[C@H]1CC[C@@H](C(=O)N(C)c2ccc(-c3nc4ccccc4o3)cc2)C1,cell-free assay,,competition with immobilised ligand,1 µM,remaining binding,98%
Cn1c2c(Cl)c(Cl)ccc2c2cc(N)[nH]c(=O)c21,thermal stability,,DSF,10 µM,ΔTm,0.6 °C
Nc1ncnc2occ(-c3ccc(NC(=O)Nc4cc(C(F)(F)F)ccc4F)cc3)c12,cell-free assay,,,20 µM,remaining signal,45%
Cn1c2c(Cl)c(Cl)ccc2c2cc[nH]c(=O)c21,thermal stability,,DSF,10 µM,ΔTm,2.7 °C
CC(C)(C)c1nc(-c2cccc(NS(=O)(=O)c3c(F)cccc3F)c2F)c(-c2ccnc(N)n2)s1,enzyme activity,inhibitor,radiometric,1 µM,remaining activity,9%
CN1CC(Oc2cnc(C#N)cc2-c2ccn3nc(NC(=O)C4CC4)cc3c2)C1,enzyme activity,inhibitor,,1 µM,inhibition,7%
CCN1CCC2(CC1)NC(=O)c1c(c3ccc(Cl)c(Cl)c3n1C)C2C#N (racemic),thermal stability,,DSF,10 µM,ΔTm,0.1 °C
COc1cccc(CNC(=O)c2nc3scc(COCc4ccc(C(=O)O)cc4)c3c(=O)[nH]2)c1,cell-free assay,,competition with immobilised ligand,1 µM,remaining binding,92.9%
CC(C)(C)c1nc2c(s1)c1nc(N)ncc1c1ccc(NS(=O)(=O)c3c(F)cccc3F)c(F)c12,enzyme activity,inhibitor,radiometric,1 µM,remaining activity,74%
COc1cc(Cl)c(C(=O)N[C@@H](CN[C@H]2CC[C@@H](N)CC2)Cc2ccc(C#N)cc2)cc1-c1ccc(CN[C@H](C)c2ccc(C)cc2)o1,enzyme activity,inhibitor,,1 µM,remaining activity,94%
Cc1ccc(C(=O)NCc2ccsc2)cc1C#Cc1cn(C(C)C)c2ncnc(N)c12,enzyme activity,inhibitor,,1 µM,activity vs control,93%
Cc1ccc(C(=O)Nc2ccc(CN3CCN(C)CC3)c(C(F)(F)F)c2)cc1C#Cc1cnc2cccnn12,enzyme activity,,,23.5 nM,remaining activity,86%
